An excerpt weighted towards active compounds, which were near 6.8% of everything screened.
AI-2 QS modul – modulators of Vibrio harveyi AI-2 quorum sensing system; Vibrio harveyi JMH597 AI-2 luminescence/OD600 ratio, 9 h; stronger effect = lower value; strain lacks LuxN and CqsS sensors; 0 = neutral-control median; activity change, % at 7.5 µM; 300,000 tested, 0.4% active; AID 2094; in the data active means activity change below about -75%, passing the limit was not always enough; inconclusive means no clear call, values can overlap the other calls;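 further: luminescence divided by OD600 gain over 9 h not by final OD600 alone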
HSF-1 act – increases HSF-1 driven luciferase reporter signal. NIH3T3-HGL HSF-1 luciferase reporter, MG132, 8 h; 100% = twice DMSO control signal. activation, % at 9 µM. 300,000 tested, 1.7% active;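 active means mean replicate activation of at least 50% with a set share of replicates each reaching 50%; inconclusive means only one of those two conditions met; inactive means mean below 50% and too few replicates reaching it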;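 further: 0% = median of the neutral control wells and 100% = twice that signal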
core dimer inh – blocks dimerization of HCV core protein | AID 1899 | 300,000 tested, 0.33% active | TR-FRET GST/Flag-core106 dimerization, 1536-well | inhibition, % at 5 µM;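 active means inhibition above the mean of all tested compounds plus 3 SD, set per screening campaign, cut at about 45% in these data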
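Assay system: Tagged HCV core106 pair (GST and Flag) | Buffer or medium: KF-containing HEPES buffer, pH 7.45, DTT, CHAPS, BSA | Also added: Eu donor and XL665 acceptor anti-tag antibodies | Dosing: One concentration, 5 µM, in 0.5% DMSO | Timing: 4 h at 22.5 °C | Technique: TR-FRET 671 and 617 nm emission | Repeats: Singlicate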
HSF1 inh – HSF1 inhibition; NIH3T3-HGL HSE-luciferase, MG132-induced, luminescence 8 h; stronger effect = lower value; activity change, negative = inhibition, % at 7.5 µM (by protocol); 300,000 tested, 0.77% active; AID 2098;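 active means more than half of replicate wells show activity change below -50%, luminescence cut by over half; inconclusive means some wells, but at most half, below -50%; inactive means no replicate well below -50%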;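 further: luciferase reports HSF-1 transcriptional activity via heat shock element; 0% = median of DMSO wells and -100% = zero luminescence signal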
ALR H2O2 inh – human ALR oxidase inhibition via reduced H2O2. 290,000 tested, 3.8% active. purified ALR, DTT oxidation, H2O2 HRP-luminol luminescence. P55789. inhibition, % (concentration not given with the values);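 active means mean replicate inhibition above about 79%, with every replicate also reaching it, limit read from the data; inconclusive means only one of the two criteria met; inactive means mean below limit and not every replicate reaching it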
Target sequence (P55789 whole entry, looked up): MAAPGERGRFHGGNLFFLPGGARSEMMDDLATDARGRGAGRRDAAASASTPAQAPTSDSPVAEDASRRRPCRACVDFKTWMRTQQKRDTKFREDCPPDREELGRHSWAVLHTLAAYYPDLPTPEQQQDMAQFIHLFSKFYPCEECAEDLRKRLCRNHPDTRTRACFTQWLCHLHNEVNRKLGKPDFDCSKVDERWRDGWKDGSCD
PHOSPHO1 block – blocks human PHOSPHO1 phosphatase activity; Q8TCT1; recombinant PHOSPHO1, absorbance phosphatase assay; inhibition, % at 13.3 µM; 290,000 tested, 1.1% active; in the data active means inhibition above about 60%
Target sequence (Q8TCT1 whole entry, looked up): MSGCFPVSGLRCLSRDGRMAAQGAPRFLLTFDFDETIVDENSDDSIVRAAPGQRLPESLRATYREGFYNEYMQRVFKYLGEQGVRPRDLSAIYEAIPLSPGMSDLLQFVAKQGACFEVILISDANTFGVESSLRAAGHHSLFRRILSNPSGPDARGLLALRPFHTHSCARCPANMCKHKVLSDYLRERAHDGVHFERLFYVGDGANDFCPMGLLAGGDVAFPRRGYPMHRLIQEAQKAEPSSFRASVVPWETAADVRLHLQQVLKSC
Starred values were filed as active, the others as inactive; ? = inconclusive; . = no result shown.

SMILES	AI-2 QS modul	HSF-1 act	core dimer inh	HSF1 inh	ALR H2O2 inh	PHOSPHO1 block
CCn1nnc(NC(=O)c2cccnc2Cl)n1	6	16	-1	-2	-2	4
CC(C)Oc1ccc(C(=O)Nc2ccc(C(F)(F)F)n(C)c2=O)cc1	9	32	2	6	-9	17
Cc1cccc(-c2nc(=S)c3c(n2Cc2ccco2)CCCC3)c1	11	11	64*	-2	?	-45
O=C(NC(=S)Nc1cc(C(F)(F)F)ccc1N1CCOCC1)c1ccco1	18	1	-1	-3	1	20
COC(=O)c1ccc2nc(Nc3nc4c(F)cc(F)cc4s3)sc2c1	28	-90	-12	-88*	.	-2
O=C(Nc1ccc2ccccc2n1)c1ccc(Cl)cc1	16	60*	-1	31	1	.
O=C(O)c1ccc(/C=N/n2c(C3CCCCC3)n[nH]c2=S)cc1	18	7	1	-6	98*	.
C=CCn1c(N)cc(=O)nc1SCC(=O)Nc1ccccc1	24	4	-10	-1	.	-4
COCCN(C(=O)c1cc(Cl)nc2ccccc12)c1c(N)n(Cc2ccccc2)c(=O)[nH]c1=O	.	.	.	.	-3	.
Cc1[nH]c2ccccc2c1Cc1n[nH]c(=S)o1	33	-7	-1	-6	96*	90*
COC(=O)c1c(C)oc2ccc(N(C(=O)Oc3ccccc3)S(=O)(=O)c3ccc(Cl)c([N+](=O)[O-])c3)cc12	3	72*	64*	60	-3	3
Cc1cccn2c(=O)nc(SCC(=O)Nc3cccc4ccccc34)nc12	12	-10	2	5	85*	.
Cc1cccc(NC(=O)C2CCCN(S(=O)(=O)c3cccc4cccnc34)C2)c1 (stereo unspecified)	15	-2	1	-9	.	-11
Cc1ccc(Nc2ccccc2)cc1	15	-5	-4	-2	7	-17
Cc1cc(C)n(-c2nc3ccccc3nc2N2CCN(C(=O)c3ccc(F)cc3)CC2)n1	6	62*	2	31	-3	20
COc1cccc(CN(C)C(=O)c2ccc(COc3ccc(Cl)cc3)cc2)c1OC	25	55*	-5	31	-5	-16
CC(C)Sc1n[nH]c(=O)n1-c1ccccc1	27	-7	-4	-2	-1	12
O=C(Cn1cc(C(F)(F)F)ccc1=O)N/N=C/c1ccc(O)cc1	14	-5	-5	-19	99*	-1
Cc1cccc(OCC(=O)Nc2ccc3c(c2)OCCO3)c1	.	.	0	.	-28	21
CCN(CC)C(=S)SSC(=S)N(CC)CC	14	-27	-1	-9	97*	89*
CN1CCc2cccc3c2C1Cc1ccc(O)c(O)c1-3 (stereo unspecified)	1	21	-1	32	98*	25
Cc1ccc(O)c(C(=O)c2cnn(-c3ccccc3)c2)c1	20	4	7	1	-3	-57
N#C/C(=C\c1cc2c(cc1Br)OCO2)C(=O)NCC1CCCO1 (stereo unspecified)	0	-27	2	-14	98*	50
CCOc1ccc(Nc2nc(Cc3nnc(SCC(=O)NCC4CCCO4)n3C)cs2)cc1 (stereo unspecified)	12	-10	-3	0	?	62*
CC(C)CCNC(=O)CNC(=S)N(Cc1ccccc1)Cc1cccnc1	10	18	2	-1	-2	-10
SMILES	AI-2 QS modul	HSF-1 act	core dimer inh	HSF1 inh	ALR H2O2 inh	PHOSPHO1 block
NNC(=O)CSc1cccc2cccnc12	21	-5	-5	-6	31	21
CCOC(=O)C1=C(C)N(CC(C)C)C(=O)C1	47	-11	0	-2	.	41
CC(C)(C)SCCNC(=O)CN(c1ccccc1)S(=O)(=O)c1ccc(F)cc1	21	-7	-10	-2	0	27
COc1cccc(CSc2nc3ccccc3[nH]2)c1	-70	112*	7	63	-10	-1
O=C(NC(=S)Nc1cccc(O)c1)c1cncc(Br)c1	-6	7	3	2	-6	.
Cc1onc(COc2ccccc2O)c1Br	9	19	-4	13	9	-25
Cc1cc(=S)nc(-c2ccccn2)[nH]1	4	30	-2	8	13	-108
CCN(CC)C(=O)CSc1nc(N)c(C(=O)Nc2ccc(OC)cc2)s1	12	-2	11	-1	.	-9
COc1cc(/C=C2/SC(N)=NC2=O)ccc1Oc1ccc([N+](=O)[O-])cc1[N+](=O)[O-]	33	.	10	.	-6	6
COc1ccc(/C=C/C(=O)c2cccc(-n3cnnn3)c2)cc1O	.	57*	-1	27	-10	-12
Cc1cc(-c2csc(N)n2)c(C)n1C	35	-12	-3	-5	-26	86*
COc1ccc(NC(=O)NNC(=O)CCc2ccc(O)c(O)c2)cc1OC	8	-8	6	-1	99*	33
O=C1CC(c2ccc(Cl)cc2)n2nc(NS(=O)(=O)c3ccc(F)cc3)nc2N1 (stereo unspecified)	4	64*	1	15	11	32
Cc1ccc(CNc2c(C=O)c(=O)[nH]c3ccccc23)cc1	15	63*	2	17	-2	-14
Cc1oc(-c2ccccc2)nc1CS(=O)CC(=O)N1CCc2ccccc2C1 (stereo unspecified)	14	13	0	10	99*	29
CC(CCc1ccccc1)NC(=O)CN1CCOc2ccccc21 (stereo unspecified)	17	4	-3	6	98*	.
COC(=O)[C@]1(Cc2ccccc2)N[C@H](CN(C)C(=O)COc2ccccc2)[C@@H]2C(=O)N(Cc3ccccc3)C(=O)[C@@H]21	.	.	.	.	-1	.
CCOC(=O)Cn1nnc(-c2cccc(OC)c2)n1	9	67*	-4	24	-9	-12
O=C(N/N=C/c1ccc(O)cc1)c1csc2ccccc12	-12	24	-1	4	98*	26
Cc1cccc(/C(N)=N/OC(=O)CCc2ccccc2)c1	3	26	-12	9	-12	18
C#CCOC(=O)CCCNc1ccc([N+](=O)[O-])cc1[N+](=O)[O-]	38	3	48*	0	-2	16
CCc1ccc(NC(=O)C(C)OC(=O)c2ccc(NS(=O)(=O)c3ccc(C)c([N+](=O)[O-])c3)cc2)cc1 (stereo unspecified)	26	-22	35	-9	-4	-23
O=S(=O)(c1ccccc1)N(CC1CO1)c1cc(Cl)ccc1Cl (stereo unspecified)	-6	9	-11	-2	.	36
COc1ccccc1C(=O)COC(=O)c1ccc(-n2cnnn2)cc1	19	16	3	2	-2	.
